Results published in ChEMBL document CHEMBL2021788, “Cytotoxic cardiac glycosides and other compounds from Asclepias syriaca” (J Nat Prod, 2012).

How the values were obtained:
[1] = Cytotoxicity against human Hs578Bst cells after 72 hrs by CellTiter-Glo assay; type: cell-based
Summary of the method: (§1)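 Breast lines (normal Hs578Bst; cancer Hs578T, T47D, Sk-Br-3, MCF-7) seeded at 3000 cells/well in 384-well plates, attached overnight. Compound dispensed acoustically at 14 concentrations spanning 0.002−40 μM, 72 h incubation. Viability by CellTiter-Glo luminescence read after 2 min shaking and 15 min stabilization. Triplicate dose−response curves, data normalized to median, IC50 from curve fit.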

SK-BR-3 = test: Cytotoxicity against human SK-BR-3 cells after 72 hrs by CellTiter-Glo assay; type: functional, cell-based; settings: SK-BR-3, 72 h; summary of the method: as §1
[2] = Cytotoxicity against human Hs578Bst cells at 40 uM after 72 hrs by CellTiter-Glo assay relative to untreated control; type: cell-based
Summary of the method: (§2)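 Hs578T or Hs578Bst cells plated at 3000/well in 384-well format, grown overnight, then exposed to 40 μM (top of a 14-point 0.002−40 μM series) for 72 h. CellTiter-Glo luminescence after 2 min shaking plus 15 min stabilization; viability given as percent of control, n = 3, ± SD.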

Hs-578T [3] = test: Cytotoxicity against human Hs578T cells after 72 hrs by CellTiter-Glo assay; type: functional, cell-based; summary of the method: as §1
MCF7 = test: Cytotoxicity against human MCF7 cells after 72 hrs by CellTiter-Glo assay; type: functional, cell-based; settings: MCF7, 72 h; summary of the method: as §1
T47D = test: Cytotoxicity against human T47D cells after 72 hrs by CellTiter-Glo assay; type: functional, cell-based; summary of the method: as §1
Hs-578T [4] = test: Cytotoxicity against human Hs578T cells at 40 uM after 72 hrs by CellTiter-Glo assay relative to untreated control; type: functional, cell-based; summary of the method: as §2

**Q.** With `C[C@]12CC[C@H](O[C@@H]3O[C@H](CO[C@@H]4O[C@H](CO)[C@@H](O)[C@H](O)[C@H]4O)[C@@H](O)[C@H](O)[C@H]3O)C[C@@H]1CC[C@@H]1[C@@H]2CC[C@]2(C)[C@@H](C3=CC(=O)OC3)CC[C@]12O` [UZARIN] as the compound, how does the IC50 [1] read?
**A.** 760 nM

**Q.** And the IC50 (SK-BR-3)?
**A.** 19400 nM

**Q.** What about the % toxicity [2] of the same compound?
**A.** 54.7%

**Q.** What about the IC50 (Hs-578T [3]) of the same compound?
**A.** 4580 nM

**Q.** What about the IC50 (MCF7) of the same compound?
**A.** 11600 nM

**Q.** And the IC50 (T47D)?
**A.** 9500 nM

**Q.** What about the % toxicity (Hs-578T [4]) of the same compound?
**A.** 84%

**Q.** Which IC50 [1] does the source give for `O=c1c(O[C@@H]2OC[C@@H](O)[C@H](O)[C@H]2O[C@@H]2O[C@H](CO)[C@H](O)[C@H](O)[C@H]2O)c(-c2ccc(O)cc2)oc2cc(O)cc(O)c12` here?
**A.** > 40000 nM

**Q.** And the IC50 (SK-BR-3)?
**A.** > 40000 nM

**Q.** What about the % toxicity [2] of the same compound?
**A.** 13.9%

**Q.** And the IC50 (Hs-578T [3])?
**A.** > 40000 nM

**Q.** What about the IC50 (MCF7) of the same compound?
**A.** > 40000 nM

**Q.** And the IC50 (T47D)?
**A.** > 40000 nM

**Q.** And the % toxicity (Hs-578T [4])?
**A.** 32.7%

**Q.** Which results are given for `C[C@H]1O[C@@H](O[C@H]2CC[C@@]3(C)[C@@H](CC[C@@H]4[C@@H]3CC[C@]3(C)[C@@H](C5=CC(=O)OC5)CC[C@]43O)C2)[C@H](O)[C@H](O)[C@@H]1O[C@@H]1O[C@H](CO)[C@@H](O)[C@H](O)[C@H]1O`?
**A.** IC50 [1]: 43 nM; IC50 (SK-BR-3): 2520 nM; % toxicity [2]: 51.7%; IC50 (Hs-578T [3]): 593 nM; IC50 (MCF7): 5300 nM; IC50 (T47D): 1760 nM; % toxicity (Hs-578T [4]): 91.5%

**Q.** With `C[C@]12CC[C@H](O)C[C@H]1CC[C@@H]1[C@@H]2CC[C@]2(C)[C@@H](C3=CC(=O)OC3)CC[C@]12O` [DIGITOXIGENIN] as the compound, how does the IC50 [1] read?
**A.** 150 nM

**Q.** And the IC50 (SK-BR-3)?
**A.** 4420 nM

**Q.** And the % toxicity [2]?
**A.** 49.8%

**Q.** And the IC50 (Hs-578T [3])?
**A.** 1020 nM

**Q.** What about the IC50 (MCF7) of the same compound?
**A.** 9100 nM

**Q.** What about the IC50 (T47D) of the same compound?
**A.** 2530 nM

**Q.** What about the % toxicity (Hs-578T [4]) of the same compound?
**A.** 92.3%

**Q.** Which results are given for `C[C@@H]1O[C@@H](O[C@H]2C[C@@H](O)[C@]3(CO)[C@H]4[C@H](O)C[C@]5(C)[C@@H](C6=CC(=O)OC6)CC[C@]5(O)[C@@H]4CC[C@]3(O)C2)[C@H](O)[C@H](O)[C@H]1O` [OUABAIN]?
**A.** IC50 [1]: 6 nM; IC50 (SK-BR-3): 403 nM; % toxicity [2]: 55.8%; IC50 (Hs-578T [3]): 110 nM; IC50 (MCF7): 10600 nM; IC50 (T47D): 385 nM; % toxicity (Hs-578T [4]): 93%

**Q.** What does the source list for `C[C@H]1O[C@@H](O[C@H]2CC[C@@]3(C)[C@@H](CC[C@@H]4[C@@H]3CC[C@]3(C)[C@](O)(C5=CC(=O)OC5)CC[C@]43O)C2)[C@H](O)[C@H](O)[C@@H]1O[C@@H]1O[C@H](CO)[C@@H](O)[C@H](O)[C@H]1O`?
**A.** IC50 [1]: 14200 nM; IC50 (SK-BR-3): > 40000 nM; % toxicity [2]: 38.2%; IC50 (Hs-578T [3]): > 40000 nM; IC50 (MCF7): > 40000 nM; IC50 (T47D): > 40000 nM; % toxicity (Hs-578T [4]): 56%

**Q.** With `COc1cccc2c1C(=O)c1c(O)c3c(c(O)c1C2=O)C[C@@](O)(C(=O)CO)C[C@@H]3O[C@H]1C[C@H](N)[C@H](O)[C@H](C)O1` [DOXORUBICIN] as the compound, how does the IC50 [1] read?
**A.** 180 nM

**Q.** What about the IC50 (SK-BR-3) of the same compound?
**A.** 210 nM

**Q.** What about the % toxicity [2] of the same compound?
**A.** 64.3%

**Q.** And the IC50 (Hs-578T [3])?
**A.** 546 nM

**Q.** And the IC50 (MCF7)?
**A.** 1540 nM

**Q.** And the IC50 (T47D)?
**A.** 1900 nM

**Q.** What about the % toxicity (Hs-578T [4]) of the same compound?
**A.** 98.3%

**Q.** Which results are given for `C[C@H]1O[C@@H](O[C@H]2[C@@H](O)C[C@H](O[C@H]3[C@@H](O)C[C@H](O[C@H]4CC[C@@]5(C)[C@H](CC[C@@H]6[C@@H]5C[C@@H](O)[C@]5(C)[C@@H](C7=CC(=O)OC7)CC[C@]65O)C4)O[C@@H]3C)O[C@@H]2C)C[C@H](O)[C@@H]1O` [DIGOXIN]?
**A.** IC50 [1]: 40 nM; IC50 (SK-BR-3): 1080 nM; % toxicity [2]: 47.7%; IC50 (Hs-578T [3]): 251 nM; IC50 (MCF7): 4700 nM; IC50 (T47D): 660 nM; % toxicity (Hs-578T [4]): 93.5%

**Q.** What does the source list for `C[C@]12CC[C@H](O[C@@H]3O[C@H](CO)[C@@H](O)[C@H](O)[C@H]3O)C[C@@H]1CC[C@@H]1[C@@H]2CC[C@]2(C)[C@@H](C3=CC(=O)OC3)CC[C@]12O` [DESGLUCOUZARIN]?
**A.** IC50 [1]: 1050 nM; IC50 (SK-BR-3): 18100 nM; % toxicity [2]: 51.6%; IC50 (Hs-578T [3]): 6280 nM; IC50 (MCF7): 17000 nM; IC50 (T47D): 11700 nM; % toxicity (Hs-578T [4]): 85.5%
